# Active and inactive are the calls of the source. No cut-off for these calls is given here.
# How the values were obtained:
# [1] = Solubility of the compound in propylene glycol; format: physicochemical
# Cavia porcellus = species: Cavia porcellus; assay: Inotropic activity at guinea pig left atria sodium/potassium-transporting ATPase up to 10^-4 M
# [2] = Inhibition of rat brain sodium/potassium-transporting ATPase in presence of Mg2+ and Na+; settings: read-out: I50
# How it was run: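 Rat brain Na+,K+-ATPase assayed with no preincubation of steroid and enzyme. Na+,K+-dependent activity was taken as activity with Mg2+, Na+ and K+ minus basal activity from tubes with Mg2+ and Na+ only. I50 (M) is from two to four runs.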
# [3] = Inhibition of rat brain sodium/potassium-transporting ATPase after 10 mins in presence of Mg2+ and Na+; settings: read-out: I50
# How it was run: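 Rat brain Na+,K+-ATPase. The steroid was added to enzyme medium lacking K+ and preincubated 10 min, then KCl was added to start Na+,K+-ATPase activity. Basal activity from tubes with Mg2+ and Na+ only was subtracted from activity with Mg2+, Na+ and K+. I50 (M) is from two to four runs.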
solubility [1],Activity (Cavia porcellus),Compound,IC50 [2] [nM],IC50 [3] [nM]
Insoluble,inactive,C=C1C(=O)OC[C@@H]1[C@H]1CC=C2[C@@H]3CC[C@@H]4C[C@@H](O)CC[C@]4(C)[C@H]3CC[C@@]21C,–,–
–,–,C[C@H]1O[C@@H](O[C@H]2[C@@H](O)C[C@H](O[C@H]3[C@@H](O)C[C@H](O[C@H]4CC[C@@]5(C)[C@H](CC[C@@H]6[C@@H]5CC[C@]5(C)[C@@H](C7=CC(=O)OC7)CC[C@]65O)C4)O[C@@H]3C)O[C@@H]2C)C[C@H](O)[C@@H]1O [DIGITOXIN],700,240
Insoluble,inactive,C=C1C(=O)OC[C@H]1[C@H]1CC=C2[C@@H]3CC[C@@H]4C[C@@H](O)CC[C@]4(C)[C@H]3CC[C@@]21C,> 100000,> 100000
–,–,C[C@@H]1O[C@@H](O[C@H]2C[C@@H](O)[C@]3(CO)[C@H]4[C@H](O)C[C@]5(C)[C@@H](C6=CC(=O)OC6)CC[C@]5(O)[C@@H]4CC[C@]3(O)C2)[C@H](O)[C@H](O)[C@H]1O [OUABAIN],500,40
–,–,C[C@]12CC[C@H](O)C[C@H]1CC[C@@H]1[C@@H]2CC[C@]2(C)[C@@H](C3=CC(=O)OC3)CC[C@]12O [DIGITOXIGENIN],460,500

Compound,solubility [1],Activity (Cavia porcellus),IC50 [2] [nM],IC50 [3] [nM]
C[C@]12CC[C@H](O)C[C@H]1CC[C@H]1C3=CC[C@H](C4=CC(=O)OC4)[C@@]3(C)CC[C@@H]12,Insoluble,inactive,63000,40000
